Laboratory results as given in ChEMBL document CHEMBL4765243, “Discovery of Novel Bromophenol-Thiosemicarbazone Hybrids as Potent Selective Inhibitors of Poly(ADP-ribose) Polymerase-1 (PARP-1) for Use in Cancer” (J Med Chem, 2019).
Active and inactive are the calls of the source. The calls are words filed in the database; no cut-off is given here.

Assays:
SK-OV-3 [1] = test: Induction of ROS generation in human SKOV3 cells assessed as fold increase in ROS level at 5 uM incubated for 48 hrs by DCFH-DA staining based flow cytometry relative to control; type: functional
[2] = Cytotoxicity against human HL7702 cells assessed as cell growth inhibition at 20 uM incubated for 48 hrs by MTT assay relative to control; type: cell-based; details: HL7702 (L02) cells
[3] = AUC (0 to infinity) in Sprague-Dawley rat at 10 mg/kg, po by LC/MS/MS analysis; type: ADME, organism-based; parameters: time infinity, route oral, dose 10 mg/kg; details: in vivo
[4] = Total plasma clearance in Sprague-Dawley rat at 2 mg/kg, iv by LC/MS/MS analysis; type: ADME, organism-based
Summary of the method: (§1)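 Male Sprague-Dawley rats, 4 per group, dosed once orally at 10 mg/kg or intravenously at 2 mg/kg. Blood taken from the saphenous vein for plasma. Drug levels measured by LC-MS-MS, with parameters derived by noncompartmental analysis.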

[5] = Half-life in Sprague-Dawley rat at 10 mg/kg, po by LC/MS/MS analysis; type: ADME, organism-based; details: in vivo; summary of the method: as §1
SK-OV-3 [6] = test: Induction of autophagy in human SKOV3 cells assessed as increase in Atg-14 protein level at 10 uM incubated for 48 hrs by western blot analysis; type: functional, cell-based
Summary of the method: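 SK-OV-3 cells seeded in 6-well plates, treated 48 h. Protein lysates separated on 8-15 % SDS-PAGE and transferred to PVDF. Membranes blocked in 5 % nonfat milk, probed with primary antibody overnight at 4 °C, then secondary antibody 1 h at room temperature. Bands detected by enhanced chemiluminescence.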

[7] = Subacute toxicity in SPF Kunming mouse assessed as clinical changes at 1000 mg/kg, po administered for 14 days and measured on day 14; type: organism-based; details: in vivo, 336 h, time 14 day
Summary of the method: (§2)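 Twenty SPF Kunming mice (18 - 22 g), half male and half female, randomised into 2 groups of 5 males + 5 females. Treated group dosed orally at 1000 mg/kg once daily for 14 days. Death, clinical signs and body weight monitored. After 14 days: isoflurane anaesthesia, decapitation, tissues collected for H&E histology.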

SK-OV-3 [8] = test: Antiproliferative activity against human SK-OV-3 cells assessed as cell growth inhibition at 20 uM incubated for 48 hrs by MTT assay relative to control; type: functional
[9] = Acute toxicity in SPF Kunming mouse assessed as change in body weight at 100 to 1000 mg/kg, po administered as single dose and measured upto 14 days post drug administration; type: organism-based; details: in vivo, 336 h, dose 100-1000 mg/kg, time <=14 day
Summary of the method: (§3)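 Single oral dose groups at 0 (physiological saline blank, equal volume), 100, 500 and 1000 mg/kg. Mice housed with free access to water and food in stainless cages, 25 ± 1 °C, 12-h light/dark cycle. Survival, body weight and abnormalities recorded up to 14 days post-treatment.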

[10] = Cmax in Sprague-Dawley rat at 2 mg/kg, iv by LC/MS/MS analysis; type: ADME, organism-based; parameters: route intravenous, dose 2 mg/kg; details: in vivo; summary of the method: as §1
[11] = biological target: T1, Poly [ADP-ribose] polymerase 1 (Homo sapiens, UniProt P09874); test: Inhibition of PARP-1 in human SKOV3 cells assessed as inhibition of H2O2-induced poly-ADP ribose formation preincubated for 4 hrs followed by H2O2 addition and incubated overnight by Alexa Fluor 488 staining based confocal microscopic analysis; type: cell-based; details: SK-OV-3, in the assay text read “incubated for 5 mins” for “incubated overnight”
Summary of the method: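 SK-OV-3 cells were seeded in 96-well plates and grown for 24 h, exposed to compound for 4 h, then to 10 mM H2O2 for 5 min. Cells were fixed and incubated with anti-PAR primary antibody overnight at 4 °C, then with Alexa Fluor 488 secondary antibody. Nuclei were stained with 1 % DAPI and imaged by confocal microscopy.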

[12] = Toxicity in Balb/c nude mouse xenografted with human SKOV3 cells assessed as histological changes in heart at 25 to 50 mg/kg, po for 21 days by H and E staining based microscopic analysis; type: organism-based; details: in vivo, 504 h, dose 25-50 mg/kg, time 21 day
Summary of the method: (§4)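 SK-OV-3 xenografts in female BALB/c nude mice were dosed orally at 25 or 50 mg/kg in 0.5% CMC-Na for 21 days. Tumours were then snap-frozen in liquid nitrogen or fixed in 10% neutral-buffered formalin. Analysis used western blotting, H&E and immunohistochemistry on paraffin sections (Ki67, γ-H2AX).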

[13] = Toxicity in Balb/c nude mouse xenografted with human SKOV3 cells assessed as histological changes in kidney at 25 to 50 mg/kg, po for 21 days by H and E staining based microscopic analysis; type: organism-based; details: in vivo, 504 h, dose 25-50 mg/kg, time 21 day; summary of the method: as §4
SK-OV-3 [14] = test: Induction of autophagy in human SKOV3 cells assessed as increase in formation of autophagosomes at 10 uM incubated for 48 hrs by TEM analysis; type: functional, cell-based
Summary of the method: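 SK-OV-3 cells exposed to 10 µM for 48 h, then fixed, dehydrated and resin-embedded. 200 nm sections on formvar grids, counterstained with uranyl acetate and lead citrate, imaged by transmission electron microscopy.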

Bel-7402 = test: Antiproliferative activity against human Bel-7402 cells assessed as cell growth inhibition at 20 uM incubated for 48 hrs by MTT assay relative to control; type: functional
[15] = Cmax in Sprague-Dawley rat at 10 mg/kg, po by LC/MS/MS analysis; type: ADME, organism-based; parameters: route oral, dose 10 mg/kg; details: in vivo; summary of the method: as §1
[16] = Tmax in Sprague-Dawley rat at 2 mg/kg, iv by LC/MS/MS analysis; type: ADME, organism-based; details: in vivo; summary of the method: as §1
[17] = MRT in Sprague-Dawley rat at 2 mg/kg, iv by LC/MS/MS analysis; type: ADME, organism-based; details: in vivo; summary of the method: as §1
Caco-2 = test: Antiproliferative activity against human Caco-2 cells assessed as cell growth inhibition at 20 uM incubated for 48 hrs by MTT assay relative to control; type: functional
[18] = Acute toxicity in SPF Kunming mouse assessed as lethal dose administered orally as single dose and measured upto 14 days post drug administration; details: in vivo, po, time <=14 day; summary of the method: as §3
[19] = Toxicity in Balb/c nude mouse xenografted with human SKOV3 cells assessed as change in body weight at 50 mg/kg, po for 21 days and measured every third day; type: organism-based; details: in vivo, 504 h, time 21 day
Summary of the method: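 Female BALB/c nu/nu mice, 6-8 weeks old, kept under SPF conditions. Each received 5×10^6 SK-OV-3 cells s.c. At 80–120 mm3 tumour volume, mice were split into four groups (n=6). […] Caliper measurement every three days; volume = X × (Y2/2).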

[20] = biological target: T1, Poly [ADP-ribose] polymerase 1; test: Inhibition of PARP-1 in human SKOV3 cells assessed as decrease in MCM3 protein expression level at 2.5 to 10 uM incubated for 48 hrs by western blot analysis; type: cell-based; details: SK-OV-3, dose 2.5-10 µM
Summary of the method: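 SK-OV-3 cells were grown in McCOY's 5A, seeded in 6-well plates and treated for 48 h. Lysate proteins were separated by 8-15 % SDS-PAGE and transferred to PVDF membranes. Membranes were blocked in 5 % nonfat milk, probed with primary antibody overnight at 4 °C and with HRP secondary antibody for 1 h at room temperature, then detected by enhanced chemiluminescence. Images are representative of 3 independent experiments.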

[21] = Subacute toxicity in SPF Kunming mouse assessed as induction of death at 1000 mg/kg, po administered for 14 days and measured on day 14; type: organism-based; details: in vivo, 336 h, time 14 day; summary of the method: as §2
SK-OV-3 [22] = test: Induction of cell cycle arrest in human SKOV3 cells assessed as reduction in CDK1 expression at 2.5 to 10 uM incubated for 48 hrs by western blot analysis; type: functional, cell-based; details: dose 2.5-10 µM

T1 sequence (P09874 whole entry): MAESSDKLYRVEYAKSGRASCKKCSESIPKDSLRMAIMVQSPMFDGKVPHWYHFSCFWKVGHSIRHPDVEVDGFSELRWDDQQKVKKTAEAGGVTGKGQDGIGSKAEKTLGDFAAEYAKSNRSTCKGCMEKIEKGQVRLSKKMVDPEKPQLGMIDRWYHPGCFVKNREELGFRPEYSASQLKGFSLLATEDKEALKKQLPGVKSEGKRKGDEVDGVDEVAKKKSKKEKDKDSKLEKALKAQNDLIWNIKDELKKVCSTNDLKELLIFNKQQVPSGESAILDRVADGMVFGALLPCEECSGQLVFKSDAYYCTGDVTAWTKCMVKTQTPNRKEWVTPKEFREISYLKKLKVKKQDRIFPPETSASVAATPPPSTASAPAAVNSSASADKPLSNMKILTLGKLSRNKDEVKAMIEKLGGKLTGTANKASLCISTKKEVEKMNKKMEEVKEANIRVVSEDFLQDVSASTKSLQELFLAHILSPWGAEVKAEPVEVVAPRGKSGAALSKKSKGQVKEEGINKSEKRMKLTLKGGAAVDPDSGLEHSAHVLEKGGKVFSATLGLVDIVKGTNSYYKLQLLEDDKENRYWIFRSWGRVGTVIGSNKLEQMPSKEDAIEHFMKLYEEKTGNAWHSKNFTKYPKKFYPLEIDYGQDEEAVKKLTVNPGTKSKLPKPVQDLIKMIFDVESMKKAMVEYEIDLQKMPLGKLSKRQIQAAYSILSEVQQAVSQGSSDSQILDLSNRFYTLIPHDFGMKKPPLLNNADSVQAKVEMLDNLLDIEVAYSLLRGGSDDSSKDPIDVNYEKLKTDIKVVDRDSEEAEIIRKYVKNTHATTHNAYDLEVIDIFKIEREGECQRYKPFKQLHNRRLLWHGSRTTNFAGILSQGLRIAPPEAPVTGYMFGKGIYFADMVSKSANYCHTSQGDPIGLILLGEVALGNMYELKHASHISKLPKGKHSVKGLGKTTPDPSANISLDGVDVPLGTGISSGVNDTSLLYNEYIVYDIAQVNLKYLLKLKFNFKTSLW

COc1cc(/C=N/NC(N)=S)c(Br)c(Br)c1OC
fold change (FC) (SK-OV-3 [1]): 2.51 | inhibition at 48 h, 20 µM [2]: 89.9% | AUC [3]: 0.0839 µM·h | clearance [4]: 88.7 mL/min/kg | half-life [5]: 2.6 h | Activity (SK-OV-3 [6]): Active | Activity [7]: Non-Toxic | inhibition at 20 µM (SK-OV-3 [8]): 100% | Activity [9]: Non-Toxic | Cmax [10]: 1250 nM | inhibition [11]: Active | Activity [12]: Non-Toxic | Activity [13]: Non-Toxic | Activity (SK-OV-3 [14]): Active | inhibition at 20 µM (Bel-7402): 63.5% | Cmax [15]: 19.9 nM | Tmax [16]: 4.8 min | MRT [17]: 1.14 h | inhibition at 20 µM (Caco-2): 59.6% | LD50 at 336 h [18]: 1000 mg/kg | Activity [19]: Non-Toxic | inhibition [20]: Active | Activity [21]: Non-Toxic | Activity (SK-OV-3 [22]): Active
